PubChem BioAssay AID602159 (Southern Research Specialized Biocontainment Screening …, 2011)

System: HEp-2 RSV CPE, time of addition, CellTiter-Glo viability
Test: stage of RSV life cycle blocked in HEp-2 – cell-based, set 2, mechanism study for RSV inhibitor project, late-stage follow-up (AID 602159)
Details: at 25 µM, stronger effect = higher value
Procedure, shortened: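 Test system: RSV-infected HEp-2 cells / Incubation: compound dosing 1 h pre- to 24 h post-infection, six-day incubation / Doses: single 25 µM compound dose, 0.5% DMSO final / Measure: percent viable cells, compared across compound addition times / Technique: CellTiter-Glo ATP luminescence at day 6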

[1] = measured here: added 1 h before infection
[2] = measured here: added 1 h post infection
[3] = measured here: added 12 h post infection
[4] = measured here: added 24 h post infection

Row | Compound | viability (added 21 h post infection) | viability (added at infection) | viability [1] | viability [2] | viability [3] | viability [4]
1 | COCCCNC(=O)c1ccc(Cn2c(=O)c3ccccc3n(Cc3ccc([N+](=O)[O-])cc3)c2=O)cc1 | 80.1% | 72.1% | 52.3% | 70.2% | 81.9% | 68%
2 | COCCCNC(=O)c1ccc(Cn2c(=O)c3ccccc3n(Cc3ccc(C(C)C)cc3)c2=O)cc1 | 38.8% | 44% | 49.5% | 42.9% | 43.8% | 31.1%
3 | CN(C)c1ccc(Cn2c(=O)n(Cc3ccc(C(=O)NCC4COC4)cc3)c(=O)c3ccccc32)cc1 | 96.4% | 91.3% | 90.1% | 91.6% | 73.2% | 78.7%
